Screens as filed in PubChem.
CHT block = human CHT choline transport inhibition; Q9GZV3; CHT-expressing cells, membrane potential dye, choline response; stronger effect = lower value; B-score at 10 µM; 310,000 compounds, 0.86% hits; AID 488975;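 active = B-score over 3 SD under the library average, and starting fluorescence ratio not unusually high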;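 also: choline stimulus applied at its EC90 after an EC20 pre-addition; B-score computed on integrated fluorescence ratio after choline addition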
CHT PAM = allosterically activates the human high affinity choline transporter; Q9GZV3; CHT-expressing cells, membrane potential dye, choline EC20; stronger effect = higher value; LV-AA mutant CHT in HEK293 cells; B-score at 10 µM; 310,000 compounds, 0.49% hits; AID 488977;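 active = initial fluorescence not abnormally high and integrated response B-score, plate-corrected, over 3 SD above library mean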
Hep lipid drop = modulators of hepatic lipid droplet formation | AML12 mouse hepatocytes, oleate lipid droplets, BODIPY imaging | inhibition, % at 6.5 µM | 240,000 compounds, 0.4% hits;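 active = lipid droplet intensity inhibited by at least 50%, with more than 500 cells counted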
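Assay system: AML12 mouse liver cells | Compound: 6.5 µM single-point dosing | Schedule: Overnight exposure | Technique: Fluorescence imaging, 20x objective, two fields per well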
HSF1 inh = HSF1 inhibition | activity change, negative = inhibition, % at 7.5 µM (by protocol) | 300,000 compounds, 0.77% hits | NIH3T3-HGL HSE-luciferase, MG132-induced, luminescence 8 h; stronger effect = lower value;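 active = more than half of replicate wells show activity change below -50%, luminescence cut by over half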;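 also: luciferase reports HSF-1 transcriptional activity via heat shock element; 0% = median of DMSO wells and -100% = zero luminescence signal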
PHOSPHO1 inh = inhibitors of human PHOSPHO1 phosphatase. inhibition, % at 13.3 µM. 290,000 compounds, 1.1% hits. AID 1565. recombinant PHOSPHO1, absorbance phosphatase assay; in the data active = inhibition above about 60%
Target sequence (Q8TCT1 whole entry, looked up): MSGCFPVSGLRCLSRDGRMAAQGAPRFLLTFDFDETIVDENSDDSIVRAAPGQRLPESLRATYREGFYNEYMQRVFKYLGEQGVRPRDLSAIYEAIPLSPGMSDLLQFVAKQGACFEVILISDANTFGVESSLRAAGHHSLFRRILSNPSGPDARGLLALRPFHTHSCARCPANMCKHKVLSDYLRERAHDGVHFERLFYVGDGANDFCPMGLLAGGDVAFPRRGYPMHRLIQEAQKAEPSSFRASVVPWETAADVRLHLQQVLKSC
HSF1 activator = increases HSF-1 driven luciferase reporter signal | activation, % at 9 µM | AID 504408 | NIH3T3-HGL HSF-1 luciferase reporter, MG132, 8 h; 100% = twice DMSO control signal | 300,000 compounds, 1.7% hits;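 active = mean replicate activation of at least 50% with a set share of replicates each reaching 50%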;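 also: 0% = median of the neutral control wells and 100% = twice that signal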
CHT inh conf = confirmation of human choline transporter CHT inhibitors; shares compounds with CHT block; CHT-expressing cells, choline membrane potential dye; LV-to-AA substituted CHT, HEK293 cells; CHT activity remaining % of control (stronger effect = lower value), % at 10 µM; 2,400 compounds, 70% hits; AID 493221;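 active = choline transporter activity left, mean of duplicates at 10 µM, below buffer-only control mean minus 3 SD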;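 also: depolarization triggered by choline at its EC90 following an EC20 pre-addition; 0% = hemicholinium-3 full block and 100% = buffer-only control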
HEK293 CHT ctr = counter-screen for CHT inhibitors: effect in parental HEK293 cells; membrane potential ratio readout (active if shifted either direction beyond buffer ±3SD; no single direction) at 10 µM; membrane potential dye, choline response; active = decrease or increase beyond buffer ±3SD; 2,400 compounds, 4% hits; shares compounds with CHT block;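 also: parental cells lack the transporter so any hit is non-specific; ratio is peak minus trough fluorescence over baseline after EC90 choline challenge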
An asterisk follows results filed as active; i = inactive; . = no result given. An excerpt weighted towards active compounds, which were near 4.9% of everything screened.

SMILES | CHT block | CHT PAM | Hep lipid drop | HSF1 inh | PHOSPHO1 inh | HSF1 activator | CHT inh conf | HEK293 CHT ctr
O=C(C[n+]1cccc(Br)c1)c1ccc(-c2ccccc2)cc1 | -15.1* | i | -2.0 | 0.8 | 52.2 | -1.3 | -0.8%* | i
COc1cccc(C2=NOC(C(=O)Nc3cccnc3Cl)C2)c1OC (configuration not stated) | -11.1* | i | 2.4 | 1.6 | -11.2 | 5.2 | i | i
Cc1cc(Cl)ccc1OC(C)C(=O)Nc1ccc(S(=O)(=O)Nc2cnc3ccccc3n2)cc1 (configuration not stated) | -11.1* | i | . | 21.1 | 34.3 | 30.5 | 42.7%* | i
CC1CCCCN1CCCNC(=O)c1nn(C)c2c1CSc1ccccc1-2 (configuration not stated) | -7.56* | i | -57.6 | -0.4 | -1.9 | 8.5 | 8.6%* | i
CCCNCC1COc2ccccc2O1 (configuration not stated) | i | i | 16.8 | -0.6 | -2.7 | 4.7 | . | .
Cc1cccc(/C(N)=N/OC(=O)c2ccc3c(c2)OCO3)c1 | i | i | 1.8 | -8.2 | -8.8 | -18.1 | . | .
CC(C)COc1ccc(C(=O)OC2CC(C)(C)OCC2CN(C)C)cc1 (configuration not stated) | i | i | . | -2.2 | -8.3 | 17.7 | . | .
O=C(COc1ccc(CO)cc1)Nc1ccc(F)cc1 | i | i | -7.5 | 9.2 | 16.1 | 23.4 | . | .
Cc1c(C)n(CCc2ccccc2)c2ncnc(NN)c12 | -6.1* | i | -30.9 | 15.1 | 15.9 | 46.2 | 61.1%* | i
Cn1c(=O)c2c(nc(CN3CCOCC3)n2CCCc2ccccc2)n(C)c1=O | i | i | 6.8 | 1.0 | -14.4 | 7.6 | . | .
CN1CCN(S(=O)(=O)c2ccc(NC(=O)c3ccc(Br)s3)cc2)CC1 | -7.72* | i | -0.2 | 5.9 | 27.1 | 7.9 | 24.5%* | i
CCCN(C(=O)CCNC(=O)Cn1cnc2ccccc2c1=O)c1cccc(C)c1 | i | i | -2.6 | -7.5 | 22.4 | -0.5 | . | .
OC1CCCN(c2c3c(nc4cc(-c5cccc(F)c5)nn24)CCCC3)C1 (configuration not stated) | -5.23* | i | -7.3 | 9.3 | 37.0 | 30.7 | i | i
Cc1ccc(C=Nc2ccccc2C(=O)Nc2ccccc2)cc1 | i | i | -11.4 | 0.1 | -4.6 | 6.4 | . | .
CCOC(=O)c1c(NC(=O)C2C3C=CC(C3)C2C(=O)O)sc2c1CCC(CC)C2 (configuration not stated) | -4.98* | i | 1.3 | -7.8 | 7.1 | -11.9 | 26.6%* | i
O=C(Nc1ccc(-c2noc(COc3ccccc3Cl)n2)cc1)c1ccco1 | i | i | 13.5 | 9.4 | -4.7 | 27.4 | . | .
Cc1occc1-c1nnc(SCC(=O)Nc2nccs2)n1CCc1ccccc1 | -6.51* | i | -8.2 | -6.0 | -38.9 | -2.9 | i | i
CC(=O)NS(=O)(=O)c1ccc(NC(=S)NC(=O)Cc2ccccc2)cc1 | -7.5* | i | 1.6 | 5.3 | -15.9 | -0.2 | i | i
CC(C)(C)c1ccc(/C=N/n2cnnc2)cc1 | i | i | -1.3 | -2.6 | 20.5 | -11.9 | . | .
Cc1ccc(CSc2nnc(SCC(=O)N/N=C/c3ccc(C(=O)O)cc3)s2)cc1 | -5* | i | 2.0 | 6.1 | -174.7 | 2.0 | i | i
CCn1cc(C(=O)N(CCC(C)C)c2c(N)n(Cc3ccccc3)c(=O)[nH]c2=O)c(=O)c2ccc(C)nc21 | -10.2* | i | 14.6 | 0.4 | 12.3 | -0.2 | 49.5%* | i
Cc1n[nH]c(C)c1S(=O)(=O)N1CCCC(C(=O)N2CCN(c3ccc(Cl)cc3)CC2)C1 (configuration not stated) | -5.22* | i | . | . | 15.9 | . | i | i
